Measurements taken from ChEMBL document CHEMBL3351381, “Synthesis, structure-activity relationship studies, and antibacterial evaluation of 4-chromanones and chalcones, as well as olympicin A and derivatives” (J Med Chem, 2014).
≈ marks a conversion by molar mass, not a printed value.

What was measured:
[1] = tested on: Klebsiella pneumoniae; assay: Antimicrobial activity against Klebsiella pneumoniae ATCC 33495 at >200 ug/ml by microbroth dilution method; assay type: functional
[2] = tested on: Staphylococcus aureus; assay: Antimicrobial activity against methicillin-resistant Staphylococcus aureus NRS 70 by microbroth dilution method; assay type: functional
[3] = tested on: Enterococcus faecalis; assay: Antimicrobial activity against Enterococcus faecalis ATCC 33186 by microbroth dilution method; assay type: functional
[4] = Inhibition of Escherichia coli topoisomerase 4 assessed as inhibition of decatenation of catenated kinetoplast DNA after 30 mins by electrophoretic analysis
[5] = biological target: DNA gyrase (Escherichia coli, UniProt P0AES4+P0AES6); assay: Inhibition of Escherichia coli DNA gyrase assessed as supercoiled plasmid DNA formation after 30 mins by electrophoretic analysis; assay type: protein-complex assay
[6] = tested on: Staphylococcus aureus; assay: Antimicrobial activity against methicillin-sensitive Staphylococcus aureus ATCC 29213 by microbroth dilution method; assay type: functional
[7] = tested on: Mycobacterium tuberculosis; assay: Antimicrobial activity against Mycobacterium tuberculosis H37Rv by microbroth dilution method; assay type: functional
[8] = tested on: Pseudomonas aeruginosa; assay: Antimicrobial activity against Pseudomonas aeruginosa PAO1 at >200 ug/ml by microbroth dilution method; assay type: functional
[9] = tested on: Escherichia coli; assay: Antimicrobial activity against Escherichia coli K-12 by microbroth dilution method; assay type: functional
[10] = Inhibition of purified recombinant Escherichia coli topoisomerase 1 assessed as relaxation of supercoiled plasmid DNA after 30 mins by electrophoretic analysis
[11] = tested on: Escherichia coli; assay: Antimicrobial activity against tolC-deficient Escherichia coli by microbroth dilution method; assay type: functional
[12] = tested on: Vero; assay: Cytotoxicity against african green monkey Vero cells assessed as reduction in cell viability by MTT assay; assay type: cell-based; settings: Chlorocebus sabaeus
Procedure, shortened: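 Vero kidney epithelial cells (ATCC CCL-81) in DMEM/10% FBS, trypsinized, seeded near 10% confluence, left overnight to adhere; medium swapped for DMEM/FBS with 2-fold serial compound dilutions.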

[13] = Selectivity index, ratio of CC50 for african green monkey Vero cells to IC50 for methicillin-resistant Staphylococcus aureus NRS 70; assay type: functional
Procedure, shortened: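 Vero kidney epithelial cells were grown in DMEM/10% FBS, trypsinized, seeded at about 10% confluence and left overnight to adhere. They were then exposed to 2-fold serial compound dilutions in DMEM/FBS, and viability was read by MTT after overnight solubilization. SI = cytotoxic IC50 divided by MIC against MRSA.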

[14] = Solubility of the compound in DMEM/FBS medium; assay type: physicochemical
Procedure, shortened: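 Solubility limit estimated from 2-fold serial dilutions in DMEM with 5% FBS kept overnight at 37 °C; highest concentration with no visible precipitate taken.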

| SMILES | MIC [1] | MIC [2] | MIC [3] | IC50 [4] | IC50 [5] | MIC [6] | MIC [7] | MIC [8] | MIC [9] | IC50 [10] | MIC [11] | IC50 [12] | Selectivity Index [13] | solubility [14] |
| --- | --- | --- | --- | --- | --- | --- | --- | --- | --- | --- | --- | --- | --- | --- |
| CCCCCCCCOc1cc(O)cc(O)c1C(=O)C(C)CC (racemic) | > 200 µg/mL | 1.56 µg/mL (≈ 4.84 µM) | 0.78 µg/mL (≈ 2.42 µM) | 30 µM | > 1000 µM | 1.56 µg/mL (≈ 4.84 µM) | 100 µg/mL (≈ 310 µM) | > 200 µg/mL | > 200 µg/mL | > 500 µM | > 200 µg/mL |  |  |  |
| CSc1ccc2c(c1)N(CCC1CCCCN1C)c1ccccc1S2 (stereo not given) [THIORIDAZINE] |  |  |  |  |  |  |  |  |  |  |  | 5.3 µg/mL (≈ 14.3 µM) |  |  |
| CC(C)=CCCC(C)CC1CC(=O)c2ccc(O)cc2O1 (stereo not given) | > 200 µg/mL | 3.13 µg/mL (≈ 10.9 µM) | 12.5 µg/mL (≈ 43.3 µM) |  |  | 6.25 µg/mL (≈ 21.7 µM) | 200 µg/mL (≈ 694 µM) | > 200 µg/mL | > 200 µg/mL |  | 1.56 µg/mL (≈ 5.41 µM) | 28.8 µg/mL (≈ 99.9 µM) | 9.2 | > 200 µg/mL |
| CCn1cc(C(=O)O)c(=O)c2ccc(C)nc21 [NALIDIXIC ACID] |  |  |  | 806 µM |  |  |  |  |  |  |  |  |  |  |
| CCCCCCCC1C/C(=N\O)c2c(O)cc(O)cc2O1 (stereo not given) | > 200 µg/mL |  | 6.25 µg/mL (≈ 21.3 µM) |  |  |  | 100 µg/mL (≈ 341 µM) | > 200 µg/mL | > 200 µg/mL |  |  | 9.6 µg/mL (≈ 32.7 µM) | 3.1 | > 200 µg/mL |
| CCCCCCCCCC1CC(=O)c2c(O)cc(O)cc2O1 (stereo not given) | > 200 µg/mL | 3.13 µg/mL (≈ 10.2 µM) | 100 µg/mL (≈ 326 µM) |  |  | 100 µg/mL (≈ 326 µM) | 100 µg/mL (≈ 326 µM) | > 200 µg/mL | > 200 µg/mL |  | 12.5 µg/mL (≈ 40.8 µM) | 8.6 µg/mL (≈ 28.1 µM) | 2.8 | > 200 µg/mL |
| CCCCCCCCOc1ccccc1C1CC(=O)c2ccc(O)cc2O1 (stereo not given) | > 200 µg/mL | 3.13 µg/mL (≈ 8.49 µM) | 1.56 µg/mL (≈ 4.23 µM) | > 1000 µM | > 1000 µM | 12.5 µg/mL (≈ 33.9 µM) | > 200 µg/mL | > 200 µg/mL | > 200 µg/mL | > 500 µM | > 200 µg/mL | 17 µg/mL (≈ 46.1 µM) | 5.4 | > 200 µg/mL |
| CCCCCCCCCC1C/C(=N\OC)c2c(O)cc(O)cc2O1 (stereo not given) | > 200 µg/mL | 25 µg/mL (≈ 74.5 µM) | > 200 µg/mL |  |  | 100 µg/mL (≈ 298 µM) | 200 µg/mL (≈ 596 µM) | > 200 µg/mL | > 200 µg/mL |  | > 200 µg/mL |  |  |  |
| CCCCCc1cc(OC(=O)c2c(O)cc(O)cc2CCCCC)cc(O)c1C(=O)O |  |  |  |  |  |  |  |  |  | 14 µM |  |  |  |  |
| O=C1CC(C2CCCCC2)Oc2cc(O)cc(O)c21 (stereo not given) | > 200 µg/mL | 25 µg/mL (≈ 95.3 µM) | 25 µg/mL (≈ 95.3 µM) |  |  | 25 µg/mL (≈ 95.3 µM) | 100 µg/mL (≈ 381 µM) | > 200 µg/mL | > 200 µg/mL |  | 6.25 µg/mL (≈ 23.8 µM) |  |  |  |
| CCCCCCCCCC1C/C(=N\O)c2c(O)cc(O)cc2O1 (stereo not given) | > 200 µg/mL | 12.5 µg/mL (≈ 38.9 µM) | 6.25 µg/mL (≈ 19.4 µM) |  |  | 12.5 µg/mL (≈ 38.9 µM) | 100 µg/mL (≈ 311 µM) | > 200 µg/mL | > 200 µg/mL |  | > 200 µg/mL | 10.1 µg/mL (≈ 31.4 µM) | 0.8 | 37.5 µg/mL (≈ 117 µM) |
| C=CCOc1ccccc1C1CC(=O)c2c(O)cc(O)cc2O1 (stereo not given) | > 200 µg/mL | 12.5 µg/mL (≈ 40 µM) | 50 µg/mL (≈ 160 µM) |  |  | 25 µg/mL (≈ 80 µM) | > 200 µg/mL | > 200 µg/mL | > 200 µg/mL |  | 6.25 µg/mL (≈ 20 µM) |  |  |  |
| CCCCCCCCCC1C/C(=N\OCc2ccccc2)c2c(O)cc(O)cc2O1 (stereo not given) | > 200 µg/mL | > 200 µg/mL | 50 µg/mL (≈ 121 µM) |  |  | > 200 µg/mL | > 200 µg/mL | > 200 µg/mL | > 200 µg/mL |  | > 200 µg/mL |  |  |  |
| COCOc1ccc(C(=O)/C=C/C2=CCC3CC2C3(C)C)c(O)c1 (stereo not given) | > 200 µg/mL | > 200 µg/mL | > 200 µg/mL |  |  | > 200 µg/mL | 100 µg/mL (≈ 304 µM) | > 200 µg/mL | > 200 µg/mL |  | 25 µg/mL (≈ 76.1 µM) |  |  |  |
| CCCCCCC1CC(O)c2ccc(O)cc2O1 (stereo not given) | > 200 µg/mL | 200 µg/mL (≈ 799 µM) | 50 µg/mL (≈ 200 µM) |  |  | > 200 µg/mL | 50 µg/mL (≈ 200 µM) | > 200 µg/mL | > 200 µg/mL |  | 3.13 µg/mL (≈ 12.5 µM) |  |  |  |
| CC1(C)C2CC=C(C3CC(=O)c4ccc(O)cc4O3)C1C2 (stereo not given) | > 200 µg/mL | 200 µg/mL (≈ 703 µM) | > 200 µg/mL |  |  | 200 µg/mL (≈ 703 µM) | > 200 µg/mL | > 200 µg/mL | > 200 µg/mL |  | 6.25 µg/mL (≈ 22 µM) |  |  |  |
